Screens from PubChem.
HTRA1 inh: HTRA1 (human) protease inhibition; 340,000 compounds, 0.5% hits; inhibition, % at 5.96 µM; recombinant HTRA1, FP-rhodamine activity-based probe, fluorescence polarization; Q92743; AID 504803; in the data active = inhibition above about 36%
SIAE primary: human SIAE inhibition, primary screen. Q9HAT2. 370,000 compounds, 0.69% hits. SIAE FP-Rh probe binding, fluorescence polarization. inhibition, % at 9.66 µM;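 active = inhibition above a cutoff: mean of compounds within the control limits plus 3 SD of those, cut at about 17% in these data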
Target sequence (Q9HAT2 whole entry, looked up): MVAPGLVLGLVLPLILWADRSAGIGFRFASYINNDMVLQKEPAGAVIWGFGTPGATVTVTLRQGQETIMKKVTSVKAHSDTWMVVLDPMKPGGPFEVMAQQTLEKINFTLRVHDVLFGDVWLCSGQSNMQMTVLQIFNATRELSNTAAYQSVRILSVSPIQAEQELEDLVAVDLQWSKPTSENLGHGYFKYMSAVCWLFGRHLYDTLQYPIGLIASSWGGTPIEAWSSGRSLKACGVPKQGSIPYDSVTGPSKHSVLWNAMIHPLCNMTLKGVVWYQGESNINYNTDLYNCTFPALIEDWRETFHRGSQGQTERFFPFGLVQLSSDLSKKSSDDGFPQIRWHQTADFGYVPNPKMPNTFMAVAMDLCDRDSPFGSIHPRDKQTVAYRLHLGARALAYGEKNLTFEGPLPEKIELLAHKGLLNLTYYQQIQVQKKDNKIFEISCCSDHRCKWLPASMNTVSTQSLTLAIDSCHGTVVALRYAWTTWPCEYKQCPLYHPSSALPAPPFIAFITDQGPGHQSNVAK
mABHD4 FP: inhibitors of mouse ABHD4 | Q8VD66 | purified mABHD4, FP-Rh probe fluorescence polarization | inhibition, % at 8.92 µM | 370,000 compounds, 0.54% hits;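 active = inhibition exceeding the mean over every tested compound plus 3 SD, cut at about 30% in these data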
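Test system: mABHD4 protein | Buffer or medium: HEPES pH 7.0 buffer, 150 mM NaCl, 0.01% Pluronic F-127 | Probe or stimulus: FP-Rh fluorescent activity-based probe, added after compound pre-incubation | Timing: Pre-incubation 45 min, probe exposure 60 min, at 25 °C | Technique: Fluorescence polarization, excitation 525 nm, emission 598 nm, BODIPY TMR filters | Repeats: Single well per compound (singlicate)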
TCR-CD3 inh: inhibitors of human TCR-CD3 interaction; inhibition, % at 9.4 µM; 360,000 compounds, 0.37% hits; TAMRA-labeled TCR probe fluorescence, biochemical; in the data active = inhibition above about 19%;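 note: recombinant mutant TCR 2C K166C tagged with TAMRA read by polarization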
ARNT TACC3 PPI: ARNT/TACC3 interaction disruption | AlphaScreen His-ARNT PAS-B/GST-TACC3 binding, luminescence; TACC3 fragment carries E629A point mutation | inhibition, % at 9.99 µM | 390,000 compounds, 0.66% hits;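 active = mean inhibition of replicates at least 50% and at least half of replicates each reaching 50%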
A number is an active result; – = inactive; · = no result shown; + = active, no number. Sampled rows, rich in hits. Any-hit rate of the full collection: about 1.8%.

SMILES	HTRA1 inh	SIAE primary	mABHD4 FP	TCR-CD3 inh	ARNT TACC3 PPI
O=C(Nc1cc(F)ccc1F)N[C@@H]1CC[C@@H](CCn2cc(C3CC3)nn2)O[C@H]1CO	·	·	·	·	–
CC(=O)N/N=C/c1cc(C(C)C)cc(/C=N/NC(C)=O)c1O	–	–	–	–	72
Cc1ccccc1C(=O)Nc1nncs1	–	–	–	–	–
NC(=O)NC(=O)CC1S/C(=N/N=C2/NC(=O)CS2)NC1=O (stereo unspecified)	–	–	–	–	66.1
O=C(NCCCn1ccnc1)/C(=C\c1ccco1)NC(=O)c1ccco1	–	–	–	–	57
COCCCNC1=C(Cl)C(=O)c2ccccc2C1=O	–	–	–	–	–
COCC(=O)N1C[C@H](C)[C@H](OC)CN(C)C(=O)c2ccc(NS(C)(=O)=O)cc2OC[C@@H]1C	·	·	·	·	–
C[C@@H]1CN([C@H](C)CO)C(=O)c2cccc(NC(=O)c3ccc(-c4nccs4)cc3)c2O[C@H]1CN(C)C(=O)Nc1ccccc1	·	·	·	·	19
S=C1Nc2ccccc2CS1	–	–	–	–	·
Cc1ccc(Oc2coc3cc(OC(=O)c4cccs4)ccc3c2=O)cc1	70	–	–	–	–
NC(=S)NN=C1CCCCCCCCCC1	–	–	–	–	33
COc1cccc2sc(Nc3nc(-c4cc5ccccc5oc4=O)cs3)nc12	–	–	–	19	–
O=c1[nH]c(-c2ccccn2)nc(C(F)(F)F)c1Br	–	–	–	–	63
C[C@@H]1CN([C@@H](C)CO)C(=O)c2cc(-c3ccccc3F)cnc2O[C@@H]1CN(C)C(=O)C1CCOCC1	·	·	·	·	–
CC1CC(C)CN(C(=O)COC(=O)c2ccc([N+](=O)[O-])o2)C1 (stereo unspecified)	–	–	–	–	–
CCC(=O)N[C@H]1C=C[C@H](CC(=O)NCC2CCCCC2)O[C@H]1CO	·	·	·	·	–
O=[N+]([O-])c1cc2c(cc1/C=N/n1c(-c3ccccn3)n[nH]c1=S)OCO2	–	–	–	–	71
Cc1cc(C)c(S(=O)(=O)/N=C2/C=C(Sc3ncn[nH]3)C(=O)c3ccccc32)cc1C	–	20	43	–	–
CC(=O)OCC1OC(Sc2cccc3cccnc23)C(OC(C)=O)C(OC(C)=O)C1OC(C)=O (stereo unspecified)	–	–	–	–	68
CC(C)NC(=O)N(C)C[C@@H]1Oc2ccc(NC(=O)Nc3ccc4c(c3)OCO4)cc2CC(=O)N([C@@H](C)CO)C[C@@H]1C	·	·	·	·	–
C[C@H](CO)N1C[C@H](C)[C@@H](CN(C)C(=O)Nc2ccccc2)Oc2c(NC(=O)C3CCCCC3)cccc2C1=O	–	18	–	–	–
S=C(Nc1ccccc1)Nc1ccc2cn[nH]c2c1	–	–	–	–	–
COc1ccc(NC(=O)c2cnn(-c3ccccc3)c2C)cc1	–	–	–	–	–
O=C1CCCC2=C1C(c1ccccn1)Nc1ccc(C(=O)c3ccccc3)cc1N2 (stereo unspecified)	–	–	–	–	46.5
C/C=C/c1ccc(OC(C)=O)c(OC)c1	–	–	–	–	20
SMILES	HTRA1 inh	SIAE primary	mABHD4 FP	TCR-CD3 inh	ARNT TACC3 PPI
COc1ccccc1-c1nc(-c2ccccn2)no1	–	–	–	–	–
c1cn(CCCNC2=NCCCCC2)cn1	–	–	–	–	97
Cc1cc(=O)[nH]c(NN=Cc2cc(Br)ccc2O)n1	–	–	–	–	64
c1ccc(OCc2nnc(-c3ccccc3)o2)cc1	–	–	–	–	–
Cc1cc(NS(=O)(=O)c2ccc(Nc3nc(-c4ccc(O)cc4)cs3)cc2)no1	–	–	42	–	–
Nc1nc(NC(=O)Cc2ccccc2)nn1-c1ccccc1	–	–	–	–	48
CCCNC(=O)N[C@@H]1C=C[C@H](CC(=O)N2CCN(C)CC2)O[C@H]1CO	·	·	·	·	–
COc1cc(-c2nnc(NC(=O)c3ccc(S(=O)(=O)N4CCOCC4)cc3)o2)cc(OC)c1OC	·	–	–	–	·
Cc1csc(N/N=C/c2ccccn2)n1	–	–	–	–	59
Cc1ccsc1/C=N/n1c(-c2ccccn2)n[nH]c1=S	–	–	–	–	61
N[C@H]1CC[C@H](CCn2cc(-c3cccc(F)c3)nn2)O[C@@H]1CO	·	·	·	·	–
CCCCC(=O)N/N=C/c1ccc(Sc2cccc3cccnc23)o1	–	–	–	–	54
CCOc1c(Br)cc(CNc2ccc3c(c2)OCCO3)cc1OC	–	29	–	–	–
Cc1ccccc1CSc1nn2c(=O)c(C)nnc2s1	–	–	–	–	–
COc1cccc(NC(=O)C2CCN(S(=O)(=O)c3ccccc3)CC2)c1	–	–	–	–	47
Cc1nnc2sc(SCC(=O)Nc3cccc(Cl)c3)nn2c1=O	–	–	–	–	65
CCc1ccc2c(c1)CCCN2C(=O)c1ccccc1C(=O)O	–	–	–	–	49
Cc1noc(C)c1NC(=O)N1C[C@@H](O)COC[C@H]2O[C@H](CC(=O)NCC3CCCCC3)CC[C@@H]21	·	·	·	·	–
O=C(NCc1ccccn1)c1ccc(/C=N/O)nc1	–	–	–	–	38.2
Cc1cc(NS(=O)(=O)c2ccc(Nc3nc(-c4sc(N)nc4C)cs3)cc2)no1	–	·	·	·	62
C[C@@H]1CN([C@H](C)CO)C(=O)c2cccc(NC(=O)NC3CCCCC3)c2O[C@@H]1CN(C)Cc1ccc2c(c1)OCO2	·	·	·	·	–
O=C(COC(=O)c1ccc(Br)o1)NCCCc1ccccc1	–	–	–	–	–
C[C@@H]1CN([C@H](C)CO)C(=O)Cc2cc(NC(=O)CCN3CCOCC3)ccc2O[C@H]1CN(C)C(=O)Nc1ccccc1	·	·	·	·	–
CCNC(=O)C[C@@H]1CC[C@H]2[C@@H](COC[C@H](O)CN2C(=O)C2CCOCC2)O1	·	·	·	·	–
COc1ccc(-c2c(C)[nH]n3c(=O)c(Cc4ccccc4)c(C)nc23)cc1OC	–	–	–	–	87
SMILES	HTRA1 inh	SIAE primary	mABHD4 FP	TCR-CD3 inh	ARNT TACC3 PPI
CCCCNC(=O)c1ccc(C#CC(C)(C)C)c(OC(C)=O)c1	·	·	·	·	–
S=c1[nH]nc(-c2ccccn2)n1/N=C/c1cccc(Cl)c1	–	–	–	–	61
CCOC(=O)N1CCN(C(=O)CCS(=O)(=O)c2ccc(Br)s2)CC1	–	17	–	–	–
O=C(CCN1CCCCC1)NCC[C@@H]1CC[C@@H](NC(=O)Cc2cccnc2)[C@@H](CO)O1	·	·	·	·	–
CC(C)(C)C(=O)OC12CCCN(C1)/C(=C/c1ccccc1)C2 (stereo unspecified)	·	–	–	·	·
CCOc1ccccc1NC(=S)Nc1ccc2cn[nH]c2c1	–	–	–	–	+
CCOC(=O)C(C)Sc1ncc(OC)c(Sc2ccc(Cl)cc2)n1 (stereo unspecified)	–	–	–	–	–
Nc1cc(Cl)nc(N/N=C/c2ccccc2[N+](=O)[O-])n1	–	18	–	–	–
